Data published in ChEMBL document CHEMBL4480361, “Design, synthesis, and in vitro biological evaluation of novel benzimidazole tethered allylidenehydrazinylmethylthiazole derivatives as potent inhibitors of Mycobacterium tuberculosis” (Medchemcomm, 2019).
≈ marks a conversion by molar mass, not a printed value.

What was measured:
MDCK = assay: Cytotoxicity against MDCK cells assessed as reduction in cell viability after 72 hrs by CCK-8 assay; assay type: cell-based; conditions: Canis lupus familiaris
[1] = tested on: Mycobacterium tuberculosis; assay: Antitubercular activity against auto-luminescent Mycobacterium tuberculosis H37Ra measured for 5 days by luminescence assay; assay type: functional; conditions: 120 h
Summary of the method: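 Unmarked autoluminescent H37Ra homogenised with glass beads, grown in 7H9 with 0.05% Tween 80 and 10% OADC to OD600 0.3–0.5. At 2 million RLU, diluted to 2000–4000 RLU in Tween-free 7H9. Compounds tested in 3-fold steps from […] μg mL⁻¹, with DMSO and rifampicin (10, 1, 0.1 μg mL⁻¹) controls. RLU read daily for 5 days. MIClux is the lowest concentration giving RLUdrug/RLUDMSO below 10%.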

[2] = tested on: Mycobacterium tuberculosis; assay: Antitubercular activity against Mycobacterium tuberculosis H37Ra measured for 5 days by resazurin dye-based assay; assay type: functional; conditions: 120 h

SMILES	IC50 (MDCK) [mg/L]	MIC90 [1] [mg/L]	MIC [2] [mg/L]
NC(=S)N/N=C(/C=C/c1ccc(Cl)c(F)c1)c1nc2ccccc2[nH]1	1.5 (≈ 4.01 µM)	5 (≈ 13.4 µM)	
Cc1csc(N/N=C(/C=C/c2ccc(F)cc2)c2nc3ccccc3[nH]2)n1		5 (≈ 13.2 µM)	
NC(=S)N/N=C(/C=C/c1ccc[nH]1)c1nc2ccccc2[nH]1		100 (≈ 322 µM)	
NC(=S)N/N=C(/C=C/c1ccc(Br)cc1)c1nc2ccccc2[nH]1	2.6 (≈ 6.5 µM)	4 (≈ 9.99 µM)	
Cc1ccc(/C=C/C(=N/Nc2nc(C)cs2)c2nc3ccccc3[nH]2)cc1		10 (≈ 26.8 µM)	
COc1ccc(/C=C/C(=N/NC(N)=S)c2nc3ccccc3[nH]2)cc1		10 (≈ 28.5 µM)	
Cc1csc(N/N=C(/C=C/c2cccc3[nH]ccc23)c2nc3ccccc3[nH]2)n1		10 (≈ 25.1 µM)	
Cc1csc(N/N=C(/C=C/c2ccccc2)c2nc3ccccc3[nH]2)n1	2.9 (≈ 8.07 µM)	4 (≈ 11.1 µM)	
Cc1csc(N/N=C(/C=C/c2ccc(F)c(C)c2)c2nc3ccccc3[nH]2)n1		10 (≈ 25.5 µM)	
NC(=S)N/N=C(/C=C/c1ccc(OC(F)(F)F)cc1)c1nc2ccccc2[nH]1	0.34 (≈ 0.839 µM)	5 (≈ 12.3 µM)	
Cc1csc(N/N=C(/C=C/c2ccc(Br)cc2)c2nc3ccccc3[nH]2)n1		10 (≈ 22.8 µM)	
COc1cc(OC)c(/C=C/C(=N/NC(N)=S)c2nc3ccccc3[nH]2)c(OC)c1		> 50	
NC(=S)N/N=C(/C=C/c1cc(F)cc(F)c1)c1nc2ccccc2[nH]1	1.6 (≈ 4.48 µM)	5 (≈ 14 µM)	
CCN(CC)c1ccc(/C=C/C(=N/Nc2nc(C)cs2)c2nc3ccccc3[nH]2)cc1	> 30	2.5 (≈ 5.81 µM)	
COc1cccc(/C=C/C(=N/NC(N)=S)c2nc3ccccc3[nH]2)c1OC	3.9 (≈ 10.2 µM)	5 (≈ 13.1 µM)	
Cc1csc(N/N=C(/C=C/c2ccc[nH]2)c2nc3ccccc3[nH]2)n1		100 (≈ 287 µM)	
NC(=S)N/N=C(/C=C/c1ccccc1)c1nc2ccccc2[nH]1	3.4 (≈ 10.6 µM)	5 (≈ 15.6 µM)	
CCN(CC)c1ccc(/C=C/C(=N/NC(N)=S)c2nc3ccccc3[nH]2)cc1		10 (≈ 25.5 µM)	
Cc1cc(/C=C/C(=N/NC(N)=S)c2nc3ccccc3[nH]2)ccc1F	1.6 (≈ 4.53 µM)	4 (≈ 11.3 µM)	
Cc1csc(N/N=C(/C=C/c2cc(F)cc(F)c2)c2nc3ccccc3[nH]2)n1		10 (≈ 25.3 µM)	
COc1cc(OC)c(/C=C/C(=N/Nc2nc(C)cs2)c2nc3ccccc3[nH]2)c(OC)c1		> 50	
Cc1ccc(/C=C/C(=N/NC(N)=S)c2nc3ccccc3[nH]2)cc1	3.7 (≈ 11 µM)	5 (≈ 14.9 µM)	
COc1cccc(/C=C/C(=N/Nc2nc(C)cs2)c2nc3ccccc3[nH]2)c1OC		10 (≈ 23.8 µM)	
Cc1csc(N/N=C(/C=C/c2ccc(Cl)c(F)c2)c2nc3ccccc3[nH]2)n1		10 (≈ 24.3 µM)	
NC(=S)N/N=C(/C=C/c1ccc(F)cc1)c1nc2ccccc2[nH]1	1.6 (≈ 4.71 µM)	2.5 (≈ 7.37 µM)	
COc1ccc(/C=C/C(=N/Nc2nc(C)cs2)c2nc3ccccc3[nH]2)cc1	1.9 (≈ 4.88 µM)	10 (≈ 25.7 µM)	
Cc1csc(N/N=C(/C=C/c2ccc(OC(F)(F)F)cc2)c2nc3ccccc3[nH]2)n1		10 (≈ 22.6 µM)	
NC(=S)N/N=C(/C=C/c1cccc2[nH]ccc12)c1nc2ccccc2[nH]1	0.91 (≈ 2.52 µM)	5 (≈ 13.9 µM)	
CCNC(=O)Nc1nc2cc(-c3cccnc3)cc(-c3ccccn3)c2[nH]1			0.001 (≈ 0.00279 µM)
CO[C@H]1/C=C/O[C@@]2(C)Oc3c(C)c(O)c4c(O)c(c(/C=N/N5CCN(C)CC5)c(O)c4c3C2=O)NC(=O)/C(C)=C\C=C\[C@H](C)[C@H](O)[C@@H](C)[C@@H](O)[C@@H](C)[C@H](OC(C)=O)[C@@H]1C [RIFAMPIN]		0.25 (≈ 0.304 µM)	
